Experimental data from different studies.
Each line is one published result; the experiments were not run side by side.
KIT V559D/V654A: Mast/stem cell growth factor receptor Kit (KIT, Homo sapiens, UniProt P10721, V559D/V654A)
KIT autoinhibited: Mast/stem cell growth factor receptor Kit, autoinhibited (KIT, Homo sapiens, UniProt P10721)
KIT L576P: Mast/stem cell growth factor receptor Kit (KIT, Homo sapiens, UniProt P10721, L576P)
KIT: Mast/stem cell growth factor receptor Kit (KIT, Homo sapiens, UniProt P10721)
KIT D816V: Mast/stem cell growth factor receptor Kit (KIT, Homo sapiens, UniProt P10721, D816V)
KIT V559D: Mast/stem cell growth factor receptor Kit (KIT, Homo sapiens, UniProt P10721, V559D)

target | effect on | method | tested at | remaining binding [%] | Structure (SMILES)
KIT V559D/V654A | binding |  | 10 µM | 4 | CN1CCN(c2ccc(Nc3nccc(-c4ccccc4)n3)cc2C(F)(F)F)CC1
KIT autoinhibited | binding |  | 1 µM | 100 | CC1CCCN1c1nccc(-c2cnn3ncccc23)n1 (stereo not drawn)
KIT L576P | cell-free assay | competition with immobilised ligand | 1 µM | 100 | O=S(=O)(NC1CCC(c2cc(F)ccc2F)(S(=O)(=O)c2ccc(Cl)cc2)CC1)C(F)(F)F (stereo not drawn)
KIT V559D/V654A | binding |  | 1 µM | 100 | c1cnn2ncc(-c3ccnc(N4CCC45COC5)n3)c2c1
KIT | binding | competition with immobilised ligand | 1 µM | 18 | O=C(c1ccc(Nc2ncc(Cl)c(-c3cc4ccccc4s3)n2)cc1)N1CCC(N2CCCC2)CC1
KIT D816V | binding |  | 1 µM | 100 | COc1ccnn2ncc(-c3ccnc(N(C)C)n3)c12
KIT V559D | binding | competition with immobilised ligand | 1 µM | 100 | Nc1ncc2c(n1)-c1c([nH]c3ccc(C#CC4CC4)cc13)CCCC2
KIT V559D/V654A | binding |  | 1 µM | 79 | C[C@@H]1CCN(c2nccc(-c3cnn4ncccc34)n2)C1
KIT | binding | competition with immobilised ligand | 1 µM | 100 | CNC(=O)[C@@H]1CC[C@@H](n2c(-c3ccc4cnccc4c3)nc3ccc(C(=O)NCc4cccc(C(N)=O)c4)cc32)C1
Mast/stem cell growth factor receptor Kit (KIT, Homo sapiens, UniProt P10721, A829P) | binding |  | 1 µM | 100 | N[C@H]1CCN(c2nccc(-c3cnn4ncccc34)n2)C1
KIT D816V | cell-free assay | competition with immobilised ligand | 1 µM | 100 | Cc1noc([C@H]2C[C@@H](c3ccc(C(F)(F)F)cc3)CN(C(=O)N3CCS(=O)(=O)C3)C2)n1
KIT D816V | binding | competition with immobilised ligand | 1 µM | 16 | O=C(NCCCN1CCOCC1)c1ccc(Nc2nccc(-c3cc4ccccc4s3)n2)cc1
KIT V559D/V654A | cell-free assay | competition with immobilised ligand | 0.1 µM | 100 | C[C@H](c1ccnc(Nc2nc3ccc(-c4cc(N(C)C)ncn4)cc3[nH]2)c1)N1CCN(C(=O)CC(F)(F)F)CC1
KIT V559D/V654A | binding | competition with immobilised ligand | 1 µM | 24 | CCN1CCN(Cc2ccc(C(=O)Nc3ccc(C)c(Oc4ccc5c(c4)CC(=O)N5)c3)cc2C(F)(F)F)CC1
KIT L576P | binding |  | 1 µM | 93 | CN(CCCC(F)(F)F)c1nccc(-c2cnn3ncccc23)n1
Mast/stem cell growth factor receptor Kit (KIT, Homo sapiens, UniProt P10721, D816H) | binding | competition with immobilised ligand | 1 µM | 100 | Cc1c(C(=O)O)cc(-c2ccc(C3CCNCC3)cc2)c2ccc(-c3ccc(C(F)(F)F)cc3)cc12
KIT V559D/V654A | binding | competition with immobilised ligand | 1 µM | 29 | Cc1cnc(Nc2ccc(C(=O)N3CCC(N4CCCC4)CC3)cc2)nc1-c1cc2ccccc2s1
KIT | binding | competition with immobilised ligand | 10 µM | 100 | Cc1nc(NC(=O)N2CCC[C@H]2C(N)=O)sc1-c1ccnc(C(C)(C)C(F)(F)F)c1
KIT V559D/V654A | cell-free assay | competition with immobilised ligand | 1 µM | 100 | O=C(N1CCS(=O)(=O)CC1)N1C[C@H](c2ccc(OC(F)(F)F)cc2)C[C@H](c2nc(C3CC3)no2)C1
Mast/stem cell growth factor receptor Kit (KIT, Homo sapiens, UniProt P10721, T670I/V559D) | binding | competition with immobilised ligand | 1 µM | 0.75 | O=C(c1ccc(Nc2ncc(Cl)c(-c3ccc(Cl)s3)n2)cc1)N1CCC(N2CCCC2)CC1
KIT V559D | cell-free assay | competition with immobilised ligand | 1 µM | 75 | CN(c1ccnc(CNc2nc(Nc3ccc4c(c3)CC(=O)N4)ncc2C(F)(F)F)n1)S(C)(=O)=O
KIT | binding |  | 1 µM | 100 | Cc1cnn2ncc(-c3ccnc(N(C)C)n3)c2c1
KIT | cell-free assay | competition with immobilised ligand | 1 µM | 89 | O=C(NC[C@@H]1[C@H]2CN(C(=O)OCc3cc(C(F)(F)F)cc(C(F)(F)F)c3)C[C@@H]12)c1ccc2[nH]nnc2c1
KIT autoinhibited | binding | competition with immobilised ligand | 1 µM | 82 | O=C(Nc1c[nH]nc1C(=O)NC1CCNCC1)c1cc(F)cc(F)c1
